Values after ≈ are worked out from the molar mass of the structure shown.
Key:
[1] = Selectivity index, ratio of IC50 for human DNA topoisomerase 1 to IC50 for Candida albicans DNA topoisomerase 1
[2] = target: T1, DNA topoisomerase 1 (Homo sapiens, UniProt P11387); assay: Inhibition of human DNA topoisomerase 1 using pHOT1 as substrate after 30 mins by agarose gel electrophoresis
T1 sequence (P11387 whole entry): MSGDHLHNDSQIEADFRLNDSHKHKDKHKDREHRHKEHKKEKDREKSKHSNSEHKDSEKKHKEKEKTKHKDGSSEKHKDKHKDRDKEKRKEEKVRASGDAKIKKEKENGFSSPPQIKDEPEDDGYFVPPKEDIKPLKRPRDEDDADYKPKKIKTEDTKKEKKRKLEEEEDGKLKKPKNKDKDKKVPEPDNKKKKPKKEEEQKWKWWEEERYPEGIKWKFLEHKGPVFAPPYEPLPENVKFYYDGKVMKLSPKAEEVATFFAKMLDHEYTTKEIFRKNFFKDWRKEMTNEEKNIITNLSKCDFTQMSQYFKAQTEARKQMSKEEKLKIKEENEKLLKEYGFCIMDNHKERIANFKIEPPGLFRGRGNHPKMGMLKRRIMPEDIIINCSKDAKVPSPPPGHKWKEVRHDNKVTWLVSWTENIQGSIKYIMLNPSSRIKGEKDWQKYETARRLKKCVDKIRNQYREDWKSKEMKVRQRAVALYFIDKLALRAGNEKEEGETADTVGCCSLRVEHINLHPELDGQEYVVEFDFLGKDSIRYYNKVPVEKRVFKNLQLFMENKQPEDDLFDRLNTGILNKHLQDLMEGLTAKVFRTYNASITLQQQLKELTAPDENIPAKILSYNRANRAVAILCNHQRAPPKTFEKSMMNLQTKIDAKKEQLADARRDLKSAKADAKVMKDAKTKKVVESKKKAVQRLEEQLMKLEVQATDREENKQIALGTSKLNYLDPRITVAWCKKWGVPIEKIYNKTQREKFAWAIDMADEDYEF
Procedure, shortened: (§1)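 Relaxation of supercoiled to relaxed DNA by TopoI measured with a commercial TopoI drug kit following kit protocol. IC50 calculated from dose-response curves of % inhibition versus concentration.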

[3] = Cytotoxicity against human SK-MEL cells assessed as cell growth inhibition after 48 hrs by neutral red dye based assay; type: functional
Procedure, shortened: (§2)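 Cells kept in RPMI-1640 with 10% bovine serum and 60 µg/mL amikacin, 37 °C, 5% CO2. Seeded at 25,000 cells/well, left 24 h to adhere. Samples diluted in RPMI added, highest final concentration 10 µg/mL. Growth measured by neutral red uptake after 48 h exposure.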

[4] = Cytotoxicity against human BT549 cells assessed as cell growth inhibition after 48 hrs by neutral red dye based assay; type: functional; details: BT-549, 48 h; procedure, shortened: as §2
[5] = test system: Staphylococcus aureus; assay: Antimicrobial activity against methicillin-resistant Staphylococcus aureus; type: functional
Procedure, shortened: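 MRSA precultured 24 h, diluted 1:50 in broth, added to serially diluted samples in 96-well plates (highest final DMSO 2.5%), incubated at 37 °C. Growth measured as absorbance at 630 nm versus controls. MIC is the lowest concentration giving 80% inhibition; IC50 (50% inhibition) is read from concentration versus % growth plots.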

[6] = Cytotoxicity against human SKOV3 cells assessed as cell growth inhibition after 48 hrs by neutral red dye based assay; type: functional; details: SK-OV-3, 48 h; procedure, shortened: as §2
[7] = test system: Plasmodium falciparum; assay: Antimalarial activity against Plasmodium falciparum D6 infected in RBC after 48 hrs by lactate dehydrogenase assay; type: functional; details: D6, 48 h
Procedure, shortened: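 Parasites grown in A+ human erythrocytes in RPMI 1640 with 10% A+ human serum, 25 mM HEPES, 27 mM bicarbonate, 60 µg/mL amikacin, 37 °C under 90% N2/5% O2/5% CO2. Infected cells exposed 48 h in microtiter wells, highest concentration 4.8 µg/mL. Growth read by Malstat reagent (parasite LDH) with nitro blue tetrazolium reduction, absorbance 630 nm.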

[8] = Inhibition of Candida albicans DNA topoisomerase 1 using pHOT1 as substrate after 30 mins by agarose gel electrophoresis; procedure, shortened: as §1
[9] = test system: Candida albicans; assay: Antimicrobial activity against Candida albicans B311; type: functional
Procedure, shortened: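 Cultured in Sabouraud dextrose broth 24 h, counted by hemocytometer, diluted to 10,000 CFU/mL. Added to serially diluted samples in 96-well plates, top final concentration 50 µg/mL (≤2.5% DMSO), incubated 37 °C. Growth by A630. MIC is the lowest concentration giving 80% inhibition against controls; IC50 from concentration versus % growth plots.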

[10] = test system: Cryptococcus neoformans; assay: Antimicrobial activity against Cryptococcus neoformans ATCC 52657; type: functional
Procedure, shortened: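 Grown in mycophil broth 72 h, hemocytometer-counted, diluted to 200,000 CFU/mL. Exposed to diluted samples in 96-well plates, maximum final 50 µg/mL (DMSO up to 2.5%), incubated 30 °C. A630 readout. MIC is the lowest concentration inhibiting 80% of growth versus controls; IC50 read from concentration versus % growth graphs.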

[11] = Cytotoxicity against African green monkey Vero cells assessed as cell growth inhibition at 10 ug/ml after 48 hrs by neutral red dye based assay; type: toxicity; details: chlorocebus sabaeus; procedure, shortened: as §2
[12] = Cytotoxicity against human KB cells assessed as cell growth inhibition after 48 hrs by neutral red dye based assay; type: functional; procedure, shortened: as §2
[13] = test system: Mycobacterium intracellulare; assay: Antimicrobial activity against Mycobacterium intracellulare ATCC 23068; type: functional
Procedure, shortened: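 Mycobacterium grown 72 h in Middlebrook medium with OADC supplement, diluted 1:30 in broth. Incubated at 37 °C with diluted samples in 96-well plates, highest final 50 µg/mL, DMSO at most 2.5%. Absorbance at 630 nm. MIC = lowest concentration with 80% growth inhibition relative to controls; IC50 from concentration versus % growth plots.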

[14] = Cytotoxicity against African green monkey Vero cells assessed as cell growth inhibition after 48 hrs by neutral red dye based assay; type: toxicity, Chlorocebus sabaeus; procedure, shortened: as §2
[15] = test system: Staphylococcus aureus; assay: Antimicrobial activity against Staphylococcus aureus ATCC 6538; type: functional
Procedure, shortened: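 Staphylococcus aureus grown 24 h in Eugon broth, diluted 1:50 in broth, added to serially diluted samples in 96-well plates (highest final DMSO 2.5%), incubated at 37 °C. Growth measured at 630 nm versus controls. MIC is the lowest concentration inhibiting 80% of growth; IC50 (50% inhibition) comes from concentration versus % growth plots.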

[16] = test system: Pseudomonas aeruginosa; assay: Antimicrobial activity against Pseudomonas aeruginosa ATCC 15442; type: functional
Procedure, shortened: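 Pseudomonas grown 24 h in trypticase soy broth, diluted 1:50. Combined with diluted samples in 96-well plates, top final concentration 50 µg/mL (≤2.5% DMSO), 37 °C incubation. Growth read at 630 nm. MIC is the lowest tested concentration inhibiting 80% of growth versus controls; IC50 from concentration versus % growth graphs.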

| Structure (SMILES) | Ratio IC50 [1] | IC50 [2] | IC50 [3] | IC50 [4] | IC50 [5] | IC50 [6] | IC50 [7] | IC50 [8] | IC50 [9] | MIC80 [9] | IC50 [10] | MIC80 [10] | Activity [11] | IC50 [12] | MIC80 [13] | IC50 at 48 h [14] | IC50 [15] | IC50 [16] |
| --- | --- | --- | --- | --- | --- | --- | --- | --- | --- | --- | --- | --- | --- | --- | --- | --- | --- | --- |
| COc1cc(C[n+]2ccc3ccnc4c3c2-c2ccccc2-4)cc(OC)c1.[Br-] | 0.83 | 34.5 µM | 2 mg/L | > 10 mg/L | 9 mg/L | < 1.1 mg/L | 0.011 mg/L | 12.5 mg/L | 20 mg/L | 25 mg/L | 0.92 mg/L | 3.12 mg/L | Non-Toxic | 7 mg/L | 50 mg/L | – | – | – |
| COc1cccc2c1C(=O)c1c(O)c3c(c(O)c1C2=O)C[C@@](O)(C(=O)CO)C[C@@H]3O[C@H]1C[C@H](N)[C@H](O)[C@H](C)O1 [DOXORUBICIN] | – | – | 1.11 mg/L (≈ 2.04 µM) | 1.35 mg/L (≈ 2.48 µM) | – | 1.3 mg/L (≈ 2.39 µM) | – | – | – | – | – | – | – | 1.59 mg/L (≈ 2.93 µM) | – | > 10 mg/L | – | – |
| [Br-].c1ccc(C[n+]2ccc3c4c(nc5ccccc53)-c3ccccc3-c42)cc1 | 0.96 | 1.34 µM | 1.8 mg/L | 6 mg/L | 35 mg/L | 1.2 mg/L | 0.0415 mg/L | 0.55 mg/L | – | – | 2.13 mg/L | 12.5 mg/L | Non-Toxic | 2.9 mg/L | 10 mg/L | – | 5 mg/L | 4 mg/L |
| Cc1cc2c3c(nc4ccccc42)-c2ccccc2-c3[n+]1C.[I-] | 0.71 | 1.71 µM | > 10 mg/L | 5.4 mg/L | 25 mg/L | 4.5 mg/L | 0.02 mg/L | 0.5 mg/L | 25 mg/L | 50 mg/L | 1.83 mg/L | 3.12 mg/L | Non-Toxic | 3.5 mg/L | – | – | – | – |
| NC(=O)C[n+]1ccc2ccnc3c2c1-c1ccccc1-3.[Br-] | – | – | 6.5 mg/L | – | – | > 10 mg/L | 0.09 mg/L | – | – | – | 30 mg/L | 50 mg/L | – | – | – | > 10 mg/L | – | – |
| C[n+]1c2c3c(nc(-c4ccccc4)cc3c3ccccc31)-c1ccccc1-2.[I-] | 0.79 | 1.01 µM | 3.5 mg/L | 7.5 mg/L | 5 mg/L | 4.5 mg/L | – | 0.375 mg/L | 0.2 mg/L | 0.39 mg/L | 0.23 mg/L | 0.78 mg/L | Non-Toxic | > 10 mg/L | 50 mg/L | – | 4.5 mg/L | 4 mg/L |
| Cc1ccc(C[n+]2ccc3ccnc4c3c2-c2ccccc2-4)cc1.[Br-] | 1 | 28.3 µM | 1.9 mg/L | – | 35 mg/L | < 1.1 mg/L | 0.0095 mg/L | 11 mg/L | 3.17 mg/L | 6.25 mg/L | 0.33 mg/L | 0.78 mg/L | Non-Toxic | 6.8 mg/L | 50 mg/L | – | – | – |
